The test system of one assay is Trypanosoma cruzi. The assay is described as follows: Antiprotozoal activity against trypomastigotes form of Trypanosoma cruzi Y at 250 ug/ml after 24 hrs. Type of assay: functional. The method, boiled down: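 Bloodstream trypomastigotes taken from blood of T. cruzi-infected mice and incubated with test compound (DMSO solution) for 24 h at 4°. Parasites then counted. Assay done three times.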

The subject of assay [1] is Leishmania donovani. The assay is described as follows: Antiprotozoal activity against promastigotes form of Leishmania donovani pp-75 assessed as total lysis of parasites at 100 ug/ml after 24 hrs. Type of assay: functional, organism-based. The method, boiled down:
(§1)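 Promastigotes of each Leishmania strain exposed to test compound at 100 µg/ml, dissolved in DMSO, for 24 h at 28°. Viability judged by direct inverted-microscope observation and scored against controls: 0 no lysis; + less mobile; ++ modified or immobilized; +++ total lysis. Three independent runs.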

In assay [2] the test system is Leishmania braziliensis. The assay is described as follows: Antiprotozoal activity against promastigotes form of Leishmania braziliensis 2903 assessed as total lysis of parasites at 100 ug/ml after 24 hrs. It counts as functional, organism-based. A digest of the protocol: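 Promastigotes exposed to compound (dissolved in DMSO) at 100 µg/ml for 24 h at 28°. Viability judged by direct observation under an inverted microscope and scored as 0 (no lysis), + (less mobile than controls), ++ (modified or immobilized) or +++ (total lysis). Each assay run three times. Glucantime and pentamidine used as control drugs.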

For assay [3], the system named is Leishmania amazonensis. Nature of the assay: Antiprotozoal activity against promastigotes form of Leishmania amazonensis LV79 assessed as total lysis of parasites at 100 ug/ml after 24 hrs. Type of assay: functional, organism-based. A digest of the protocol:
as §1

Assay [4] deals with Leishmania amazonensis. The assay is described as follows: Antiprotozoal activity against promastigotes form of Leishmania amazonensis H-142 assessed as total lysis of parasites at 100 ug/ml after 24 hrs. Type of assay: functional, organism-based. The method, boiled down: as §1
Assay [5] relates to Leishmania amazonensis. Nature of the assay: Antiprotozoal activity against promastigotes form of Leishmania amazonensis LV79 assessed as less mobile parasites at 100 ug/ml after 24 hrs. Type of assay: functional, organism-based. The method, boiled down: as §1
Assay [6] relates to Leishmania donovani. The assay is described as follows: Antiprotozoal activity against promastigotes form of Leishmania donovani pp-75 assessed as less mobile parasites at 100 ug/ml after 24 hrs. It counts as functional, organism-based. A digest of the protocol:
as §1

Assay [7] has as its system Leishmania amazonensis. The assay is described as follows: Antiprotozoal activity against promastigotes form of Leishmania amazonensis H-142 assessed as less mobile parasites at 100 ug/ml after 24 hrs. It counts as functional, organism-based. A digest of the protocol: as §1
Assay [8] deals with Leishmania braziliensis. Nature of the assay: Antiprotozoal activity against promastigotes form of Leishmania braziliensis 2903 assessed as immobilized parasites at 100 ug/ml after 24 hrs. Type of assay: functional, organism-based. A digest of the protocol:
as §1

Assay [9] relates to Leishmania donovani. The assay is described as follows: Antiprotozoal activity against promastigotes form of Leishmania donovani pp-75 assessed as immobilized parasites at 100 ug/ml after 24 hrs. Type of assay: functional, organism-based. A digest of the protocol:
as §1

Active and inactive are the calls of the source. No cut-off for these calls is given here.

In the case of `CN(C)c1ccc(C(=C2C=CC(=[N+](C)C)C=C2)c2ccc(N(C)C)cc2)cc1.[Cl-]` [GENTIAN VIOLET], the Activity with Trypanosoma cruzi is 100%.
Still for that read-out and setting: the value for `COc1cccc2c1-c1c3c(c(OC)c4ccnc(c14)C2=O)OCO3` was 46.6%.
Turning to MEGLUMINE ANTIMONATE, the result in the assay with Leishmania donovani [1], in the assay on Leishmania braziliensis [2], with Leishmania amazonensis [3] and with Leishmania amazonensis [4] was Active.
As to `COc1c(O)cc(CCN(C)C)c2ccc3ccccc3c12` [ARGENTININE], the result with Leishmania amazonensis [5], in the assay on Leishmania donovani [6], in the assay on Leishmania amazonensis [7] and in the assay on Leishmania braziliensis [8] was Active. This molecule yielded an Activity in the assay with Trypanosoma cruzi of 81.3%.
Regarding `COc1c(O)c2c3c(c1OC)-c1ccc(O)cc1C[C@@H]3NCC2`, in the assay with Trypanosoma cruzi, the Activity came out at 2.55%.
For `N=C(N)c1ccc(OCCCCCOc2ccc(C(=N)N)cc2)cc1`, the result in the assay on Leishmania donovani [1], in the assay with Leishmania braziliensis [2], in the assay on Leishmania amazonensis [3] and in the assay on Leishmania amazonensis [4] was Active.
`COc1cc2c(cc1O)C[C@H]1c3cc(O)c(OC)cc3CCN1C2` [COREXIMINE]: the outcome with Leishmania amazonensis [5], with Leishmania amazonensis [7], in the assay with Leishmania donovani [9] and with Leishmania braziliensis [8] was Active. The Activity in the assay with Trypanosoma cruzi came to 0%.
`COc1cccc2c1-c1c3c(c(OC)c4c1[C@@H](C2)NCC4)OCO3` returned an Activity in the assay on Trypanosoma cruzi of 35.7%.
The same measure, in the same setting: in the case of `COc1c(O)c2c3c(c1OC)-c1ccccc1C[C@H]3NCC2` it was 68.2%.
Turning to `COc1c(O)c(OC)c2c3c1CCN=C3C(C)(O)c1cc(O)ccc1-2` (stereo not given) [ISOGUATTOUREGIDINE], the result in the assay on Leishmania donovani [1], in the assay on Leishmania braziliensis [8], in the assay on Leishmania amazonensis [3] and with Leishmania amazonensis [4] was Active. Also, the Activity with Trypanosoma cruzi came out at 92%.
The molecule `COc1c2c3c(c4c1OCO4)-c1c(O)cccc1C[C@H]3NCC2` [ELMERRILLICINE] gave an Activity in the assay on Trypanosoma cruzi of 0%.
In turn, `COc1c2c3c(c4c1OCO4)-c1ccc(O)cc1C(C)(O)C3=NCC2` (stereo not given) returned an Activity in the assay with Trypanosoma cruzi of 0%.
